Only some compounds are listed: those with a hit (about 1.9% of all), similar ones and a draw of the others.
MBD2 inh = inhibitors of MBD2 binding to methylated DNA, primary screen, biochemical, TR-FRET, DNA-binding domain, human. inhibition, % at 4.4 µM. AID 686964, 2013. hit rate 0.31% among 370,000. MBD2 binding to methylated oligonucleotide. Methyl-CpG-binding domain protein 2 (Homo sapiens), Q9UBB5; in the data active = inhibition above about 13%
LEDGF integ inh = blockers of LEDGF/p75-dependent integrase strand transfer – biochemical, TR-FRET, high throughput, primary screen. HIV-1 integrase (with human LEDGF/p75). TR-FRET IN-LEDGF/p75 DNA integration, Eu/Cy5. inhibition, % at 3.7 µM. hit rate 0.64% among 370,000;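 active = inhibition above the screen-wide mean plus 3 SD, cut at about 13% in these data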;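 note: signal is the Cy5 over europium emission ratio at 671 and 618 nm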
TDP2 inh = human TDP2 enzyme inhibitors, primary screen, biochemical, epi absorbance, recombinant enzyme | T5PNP hydrolysis, p-nitrophenol absorbance 415 nm | hit rate 0.34% among 370,000 | Tyrosyl-DNA phosphodiesterase 2 (Homo sapiens), O95551 | inhibition, % at 12.8 µM;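 active = inhibition above the mean of all tested compounds plus 3 SD, set per campaign, cut at about 25% in these data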
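test system = human TDP2 enzyme | input = TDP2 enzyme at 120 nM final | medium = 50 mM Tris-HCl pH 7.5 with Mg2+, KCl, DTT, BSA | also added = T5PNP substrate, 5 mM | times = 2 h at 37 °C | technique = epi absorbance | benchmarks = high control without enzyme, low control DMSO plus TDP2 | replication = each compound tested once, singlicate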
UHRF1 MBD2 ctr = UHRF1 methylated DNA binding inhibitors, primary screen, counter-screen for MBD2 inhibitor project, biochemical, TR-FRET, human UHRF1, single concentration. AID 687016, 2013. UHRF1 binding to methylated oligo. hit rate 0.75% among 370,000. inhibition, % at 4.4 µM; in the data active = inhibition above about 21%;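 note: UHRF1 SRA domain binding a hemimethylated CpG hairpin DNA probe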
Rin1 Abl inh = inhibitors of Rin1-Abl protein binding, primary screen, biochemical, TR-FRET. Tyrosine-protein kinase ABL1 (Homo sapiens) + Ras and Rab interactor 1 (Homo sapiens), …. hit rate 0.4% among 360,000. inhibition, % at 7.35 µM; in the data active = inhibition above about 5%, passing the limit was not always enough
Rin1 Abl conf = Rin1-Abl binding inhibitor retest, confirmation, biochemical, TR-FRET | shares compounds with Rin1 Abl inh | purified proteins | inhibition, % at 7.35 µM | hit rate 49% among 1,300 | AID 602124, 2011
GFP quench = GFP fluorescence inhibitors and quenchers, artefact control for Rin1-Abl interaction inhibitor project, biochemical; inhibitors/quenchers counterscreen; inhibition, % at 6.75 µM; shares compounds with Rin1 Abl inh; hit rate 8.5% among 1,300;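 note: ABL1-eGFP fusion protein alone without its partner RIN1-SBP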
GFP quench DR = GFP fluorescence inhibitors and quenchers, dose response, artefact control for Rin1-Abl interaction inhibitor project, biochemical; shares compounds with Rin1 Abl inh; GFP fluorescence interference/quenching counterscreen; IC50, µM; 230 tested, under 10 active; AID 602182, 2012; call rule not given here;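 note: ABL1-eGFP fusion protein alone without its RIN1 binding partner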
Large screens that a line does not name were inactive (follow-up assays come after a bar, where shown). Cut-off read from the data, not from the text of the source, unless noted: active = inhibition above about 6.5%; inactive = the rest.

CC(=O)N1CCc2cc(S(=O)(=O)NCCC(=O)NCc3ccccc3)ccc21	none (no result: Rin1 Abl inh)
O=C(COC(=O)[C@@H]1CCCN1C(=O)c1cccs1)Nc1cccc(Cl)c1	none
COc1cc(CNCc2ccccc2)c(Br)cc1OC1CCCC1	Rin1 Abl inh 8.8 | Rin1 Abl conf inactive | GFP quench inactive
N#Cc1ccc(/C=N/NC(=S)Nc2ccc(S(=O)(=O)N3CCOCC3)cc2)cc1	none
NC(=O)C1CCN(CC(=O)Nc2ccccc2Sc2ccccc2)CC1	Rin1 Abl inh 7.3 | Rin1 Abl conf 11 | GFP quench inactive
CN(CC(=O)Nc1cccc(C(F)(F)F)c1)C1=NS(=O)(=O)c2ccccc21	Rin1 Abl inh 9.9 | Rin1 Abl conf inactive | GFP quench inactive
CCOC(=O)c1ccc(NC(=O)COc2ccccc2CNCCO)cc1	Rin1 Abl inh 13 | Rin1 Abl conf 23 | GFP quench inactive | GFP quench DR inactive
COc1ccc(-c2cc(C(=O)NN=Cc3ccccc3F)[nH]n2)cc1	none (no result: Rin1 Abl inh)
Cc1ccc(S(=O)(=O)N2CCCC2CNC(=O)C(=O)NCc2ccc3c(c2)OCO3)cc1 (configuration not stated)	Rin1 Abl inh 10 | Rin1 Abl conf inactive | GFP quench inactive
CCOc1cc(NC(=S)NC)c(OCC)cc1NC(=O)c1ccco1	none
CC(C)C[C@H](NC1(C(=O)NC2CCCCC2)CCCCC1)C(=O)NCC(c1ccccc1)c1ccccc1	none (no result: Rin1 Abl inh)
CCOC(=O)NC(=O)COC(=O)CCCc1nc2ccccc2s1	Rin1 Abl inh 5.4 | Rin1 Abl conf inactive | GFP quench inactive
Cc1ccc(S(=O)(=O)N2CCCC2C(=O)N2CCc3ccccc3C2)cc1 (configuration not stated)	none (no result: Rin1 Abl inh)
CC(C)(N[C@@H](Cc1ccccc1)C(=O)NCC(c1ccccc1)c1ccccc1)C(=O)NC1CCCCC1	none (no result: Rin1 Abl inh)
NS(=O)(=O)c1ccc(NC(=O)C2CCCN(S(=O)(=O)c3ccc(F)cc3)C2)cc1 (configuration not stated)	Rin1 Abl inh 18 | Rin1 Abl conf inactive | GFP quench inactive
CC(C)NC(=O)CSc1nc(Cc2ccccc2)nc2ccccc12	none
CCN(CC)C(=O)CSc1nc(Cc2ccccc2)nc2ccccc12	Rin1 Abl inh 24 | Rin1 Abl conf 21 | GFP quench inactive | GFP quench DR inactive
COc1ccccc1C(=O)N=C1NC(=O)CC2C(=O)NCCN12 (configuration not stated)	Rin1 Abl inh 8.8 | Rin1 Abl conf inactive | GFP quench inactive
O=c1cc(-c2ccc(O)cc2)oc2cc(O)c([C@@H]3O[C@H](CO)[C@@H](O)[C@H](O)[C@H]3O)c(O)c12	none
CC(=NN1CCN(c2ccccn2)CC1)c1ccccc1O	none (no result: Rin1 Abl inh)
COc1nc(N(C)C)nc(N(OC)S(=O)(=O)c2ccccc2Cl)n1	none
CN(C)c1ccc(C(=O)NC2CCCCN(Cc3cccc(Cl)c3)C2=O)cc1 (configuration not stated)	none (no result: Rin1 Abl inh)
C#CCOCCOCCOCCNc1nc(N2CCOCC2)nc(N2CCN(C(=O)CCCCCCCCCCNC(=O)[C@@H](CCSC)n3cc(CCO)nn3)CC2)n1	none
N#CCCN(C(=O)COC(=O)c1ccc2c(=O)n3c(nc2c1)CCC3)c1ccccc1	Rin1 Abl inh 12 | Rin1 Abl conf inactive | GFP quench inactive
CC1(C(=O)NCc2ccc(C(F)(F)F)cc2)CCN1Cc1cc2ccccc2o1 (configuration not stated)	Rin1 Abl inh 9.0 | Rin1 Abl conf inactive | GFP quench inactive
CCCC/C=C1/[C@H](c2ccccc2)N(C)C2=N[C@H](c3ccccc3)CC(=O)N21	none (no result: Rin1 Abl inh)
O=C(COC(=O)c1cccnc1)Nc1ccc(F)cc1	Rin1 Abl inh 5.7 | Rin1 Abl conf inactive | GFP quench inactive
CCCCOCCCNC(=O)C[C@H]1C[C@@]2(C(=O)OC)C(=C[C@H](C(C)C)O[C@@H]2C2CC2)N(Cc2cccc3ccccc23)C1=O	none (no result: Rin1 Abl inh)
Oc1ccc(/C=N/Nc2ncc(Br)cn2)c(O)c1	Rin1 Abl inh 12 | Rin1 Abl conf 9.9 | GFP quench inactive
CCC(C)n1c(NC(=O)c2ccccc2)c(C#N)c2nc3ccccc3nc21 (configuration not stated)	LEDGF integ inh 28, TDP2 inh 77, Rin1 Abl inh 14 | Rin1 Abl conf inactive | GFP quench inactive
COc1ccc(CNC(=O)c2ccc(NC(=O)CC3SC(N4CCCCC4)=NC3=O)cc2)cc1 (configuration not stated)	none
O=C(CNC(=O)Cn1cnc2sc3c(c2c1=O)CCCC3)NCc1ccccn1	none
Cc1ccc(S(=O)(=O)N2CC=C(C(=O)NC3CCCC3)CC2)cc1	Rin1 Abl inh 9.4 | Rin1 Abl conf inactive | GFP quench inactive
Oc1c(CN2CCCCC2)cc(COCc2ccccc2)c2cccnc12	Rin1 Abl inh 14 | Rin1 Abl conf inactive | GFP quench inactive
C/C(=N\NS(=O)(=O)c1ccc([N+](=O)[O-])cc1)c1c[nH]c2ccccc12	none
NC(=O)c1nsc(C(=O)N(c2ccc3c(c2)OCCO3)C(C(=O)NCC2CCCO2)c2ccc(F)cc2)c1N (configuration not stated)	Rin1 Abl inh 11 | Rin1 Abl conf 11 | GFP quench inactive
COc1ccc(/C=N/NC(=O)Cn2c(Cc3ccc(OC)c(OC)c3)nc3ccccc32)cc1	Rin1 Abl inh 14 | Rin1 Abl conf 19 | GFP quench inactive | GFP quench DR inactive
CCOc1ccc(C(C(=O)NCC2CCCO2)N(C(=O)c2snc(C(N)=O)c2N)c2ccccc2F)cc1 (configuration not stated)	Rin1 Abl inh 8.5 | Rin1 Abl conf 11 | GFP quench inactive
COC(=O)[C@]12C[C@H](CC(=O)N3CCN(C(=O)c4ccco4)CC3)C(=O)N(CCC3=CCCCC3)C1=C[C@H](C(C)C)O[C@@H]2C1CC1	none (no result: Rin1 Abl inh)
COC(=O)[C@]12C[C@H](CC(=O)NCc3cccc4ccccc34)C(=O)N(Cc3ccco3)C1=C[C@H](COCc1ccccc1)O[C@@H]2C	none (no result: Rin1 Abl inh)
CCCC(=O)Nc1ccc(NC(=O)Cc2ccccc2)cn1	none
COC(=O)[C@@]12C[C@@H](CC(=O)N3CCCCC3)C(=O)N(Cc3cccc4ccccc34)C1=CCC(C)(C)C2	none (no result: Rin1 Abl inh)
O=C(NC1CCCCN(Cc2ccc(Cl)cc2)C1=O)c1ccc2ccccc2c1 (configuration not stated)	none (no result: Rin1 Abl inh)

Source: PubChem
